In ChEMBL document CHEMBL1137328, “5-pyrrolidinylsulfonyl isatins as a potential tool for the molecular imaging of caspases in apoptosis” (J Med Chem, 2006):
Calls of active or inactive are those of the source. The rule behind the calls is not given here.

What was measured:
[1] = biological target: T1, Caspase-7 (Homo sapiens, UniProt P55210); assay: Inhibition of caspase 7
T1 sequence (P55210 whole entry): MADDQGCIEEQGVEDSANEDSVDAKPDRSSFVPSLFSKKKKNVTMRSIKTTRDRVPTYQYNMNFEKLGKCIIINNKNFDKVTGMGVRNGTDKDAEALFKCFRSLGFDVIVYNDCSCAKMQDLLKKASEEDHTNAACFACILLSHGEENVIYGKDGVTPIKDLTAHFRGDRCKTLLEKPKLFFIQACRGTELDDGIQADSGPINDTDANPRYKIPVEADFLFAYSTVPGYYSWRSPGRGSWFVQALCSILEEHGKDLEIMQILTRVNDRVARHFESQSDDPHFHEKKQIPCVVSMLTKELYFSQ
In short: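 Inhibitor in DMSO (final 5 pM–500 µM, single doses) preincubated 10 min, then Ac-DEVD-AMC (final 10 µM) reacted 10 min. Cleaved AMC quantified by fluorescence; IC50 by nonlinear regression.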

[2] = biological target: Caspase-8 (Homo sapiens, UniProt Q14790); assay: Inhibition of caspase 8
Chain of Caspase-8 (Q14790 217-374 limits assumed): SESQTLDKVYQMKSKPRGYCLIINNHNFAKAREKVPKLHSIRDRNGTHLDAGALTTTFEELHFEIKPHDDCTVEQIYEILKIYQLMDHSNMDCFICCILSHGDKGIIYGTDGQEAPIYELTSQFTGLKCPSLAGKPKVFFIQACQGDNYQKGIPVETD
Chain of Caspase-8 (Q14790 385-479 limits assumed): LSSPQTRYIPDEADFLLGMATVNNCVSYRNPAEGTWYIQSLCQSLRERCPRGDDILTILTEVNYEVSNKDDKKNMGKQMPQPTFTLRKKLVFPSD
In short: (§1)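 Recombinant human caspase-1, -6 or -8 at 0.5 units per assay, preincubated 10 min at 37 °C with compound in DMSO at single doses from 5 pM to 500 µM. Fluorogenic AMC substrate then added at 10 µM final (caspase-1 Ac-YVAD-AMC, caspase-6 Ac-VEID-AMC, caspase-8 Ac-IETD-AMC) for a further 10 min. Read-out was AMC fluorescence. IC50 taken by nonlinear regression.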

[3] = system: HUVEC; assay: Inhibition of caspase 3 processing in apoptotic HUVEC at 10 uM; format: functional, cell-based; conditions: Homo sapiens
In short: (§2)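 HUVEC grown on gelatin-coated dishes in RPMI-1640 with 15% calf serum, heparin and pituitary extract. Cells were preincubated 30 min with compound. Apoptosis was then induced by growth-factor withdrawal (RPMI-1640 alone), with compound present, for 8 h at 37 °C. Lysates (30 µg) were run on 15% SDS-PAGE Western blots for processed caspase-3 (p17/p12), caspase-8, caspase-9, cleaved PARP ([…]) and lamin A/C. Z-VAD-fmk served as full-inhibition control and β-actin as loading control.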

[4] = biological target: T2, Caspase-3 (Homo sapiens, UniProt P42574); assay: Binding affinity to human caspase 3
T2 sequence (P42574 whole entry): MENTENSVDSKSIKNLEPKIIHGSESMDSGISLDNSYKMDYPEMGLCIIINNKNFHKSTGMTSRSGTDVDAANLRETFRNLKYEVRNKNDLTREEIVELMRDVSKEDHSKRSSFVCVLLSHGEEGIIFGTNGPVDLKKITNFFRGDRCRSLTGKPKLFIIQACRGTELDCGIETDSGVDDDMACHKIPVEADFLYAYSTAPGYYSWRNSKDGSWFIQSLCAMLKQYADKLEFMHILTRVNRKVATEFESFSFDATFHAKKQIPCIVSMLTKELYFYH
In short: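 Recombinant full-length human caspase-3 (1 unit/assay, 0.5 pM) preincubated 10 min at 37 °C with isatin in DMSO (single doses, 5 pM–500 µM) in 25 mM HEPES pH 7.5, 0.1% CHAPS, 50 mM KCl, 5 mM β-mercaptoethanol. Ac-DEVD-AMC (10 µM final) then added for 10 min. IC50 by nonlinear regression, converted to Ki = IC50/(1+[S]/KM). Mean of three assays.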

[5] = biological target: T3, Caspase-1 (Homo sapiens, UniProt P29466); assay: Inhibition of caspase 1; in short: as §1
T3 sequence (P29466 whole entry): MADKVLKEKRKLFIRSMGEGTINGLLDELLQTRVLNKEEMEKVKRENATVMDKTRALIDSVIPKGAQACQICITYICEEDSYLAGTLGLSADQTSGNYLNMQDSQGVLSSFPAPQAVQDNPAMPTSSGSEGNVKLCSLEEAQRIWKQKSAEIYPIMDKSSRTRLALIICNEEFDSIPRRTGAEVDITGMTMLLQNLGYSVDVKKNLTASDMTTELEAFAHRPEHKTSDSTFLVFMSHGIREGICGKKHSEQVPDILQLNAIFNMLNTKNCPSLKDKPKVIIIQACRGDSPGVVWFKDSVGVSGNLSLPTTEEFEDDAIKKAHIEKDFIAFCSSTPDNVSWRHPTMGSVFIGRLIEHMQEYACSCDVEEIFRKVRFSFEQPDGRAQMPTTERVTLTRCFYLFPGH

[6] = biological target: T2, Caspase-3; assay: Inhibition of caspase 3
In short: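 Recombinant human caspases (0.5 units/assay) preincubated 10 min at 37 °C with isatin in DMSO (single doses, 5 pM–500 µM). The buffer for all was 0.1% CHAPS, 100 mM NaCl, 2 mM EDTA, 10% sucrose, with 20 mM HEPES pH 7.4. Caspase-1 used 100 mM HEPES and β-mercaptoethanol, and caspase-7 used β-mercaptoethanol. AMC substrates at 10 µM for 10 min: YVAD (caspase-1), DEVD (caspase-3/-7), VEID (caspase-6), IETD (caspase-8). IC50 by nonlinear regression.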

[7] = biological target: T4, Caspase-6 (Homo sapiens, UniProt P55212); assay: Inhibition of caspase 6; in short: as §1
T4 sequence (P55212 whole entry): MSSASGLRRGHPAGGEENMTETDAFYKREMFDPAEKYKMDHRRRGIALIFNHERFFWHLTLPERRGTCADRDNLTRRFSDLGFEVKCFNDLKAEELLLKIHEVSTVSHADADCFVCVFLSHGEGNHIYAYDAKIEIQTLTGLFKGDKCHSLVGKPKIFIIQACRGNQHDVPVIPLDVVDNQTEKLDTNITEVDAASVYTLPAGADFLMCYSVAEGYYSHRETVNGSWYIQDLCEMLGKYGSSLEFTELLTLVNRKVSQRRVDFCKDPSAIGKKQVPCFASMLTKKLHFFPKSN

[8] = system: HUVEC; assay: Inhibition of caspase 8 processing in apoptotic HUVEC at 50 uM; format: functional, cell-based; conditions: Homo sapiens; in short: as §2
[9] = system: HUVEC; assay: Inhibition of caspase 8 processing in apoptotic HUVEC at 100 uM; format: functional, cell-based; conditions: Homo sapiens; in short: as §2
[10] = system: HUVEC; assay: Inhibition of caspase 9 processing in apoptotic HUVEC at 50 uM; format: functional, cell-based; conditions: Homo sapiens; in short: as §2
[11] = system: HUVEC; assay: Inhibition of caspase 9 processing in apoptotic HUVEC at 100 uM; format: functional, cell-based; conditions: Homo sapiens; in short: as §2
[12] = system: HUVEC; assay: Inhibition of PARP cleavage in apoptotic HUVEC at 50 uM; format: functional, cell-based; conditions: Homo sapiens; in short: as §2
[13] = system: HUVEC; assay: Inhibition of lamin A/C cleavage in apoptotic HUVEC at 50 uM; format: functional, cell-based; conditions: Homo sapiens; in short: as §2

## COC[C@@H]1CCCN1S(=O)(=O)c1ccc2c(c1)C(=O)C(=O)N2Cc1ccc(I)cc1
[1]
  IC50: 0.0018 µM
[2]
  IC50: > 500 µM
[3]
  Activity: Active
[4]
  Ki: 0.0059 µM
[5]
  IC50: > 10 µM
[6]
  IC50: 0.012 µM
[7]
  IC50: > 500 µM

## COC[C@@H]1CCCN1S(=O)(=O)c1ccc2c(c1)C(=O)C(=O)N2Cc1ccc(OCCBr)cc1
[1]
  IC50: 0.0257 µM
[2]
  IC50: > 500 µM
[4]
  Ki: 0.008 µM
[5]
  IC50: > 15 µM
[6]
  IC50: 0.0163 µM
[7]
  IC50: > 500 µM

## O=C1C(=O)N(Cc2ccc(OCCBr)cc2)c2ccc(S(=O)(=O)N3CCC[C@H]3COc3ccccc3)cc21
[1]
  IC50: 0.042 µM
[2]
  IC50: > 500 µM
[4]
  Ki: 0.0126 µM
[5]
  IC50: > 500 µM
[6]
  IC50: 0.0256 µM
[7]
  IC50: > 500 µM

## COC[C@@H]1CCCN1S(=O)(=O)c1ccc2c(c1)C(=O)C(=O)N2
[1]
  IC50: 1.29 µM
[2]
  IC50: > 500 µM
[4]
  Ki: 0.0418 µM
[5]
  IC50: > 15 µM
[6]
  IC50: 0.0849 µM
[7]
  IC50: > 500 µM

## COC[C@@H]1CCCN1S(=O)(=O)c1ccc2c(c1)C(=O)C(=O)N2Cc1ccc(OCCOS(=O)(=O)c2ccc(C)cc2)cc1
[1]
  IC50: 0.0138 µM
[2]
  IC50: > 500 µM
[4]
  Ki: 0.0008 µM
[5]
  IC50: > 500 µM
[6]
  IC50: 0.0017 µM
[7]
  IC50: > 500 µM

## Cc1ccc(S(=O)(=O)OCCOc2ccc(CN3C(=O)C(=O)c4cc(S(=O)(=O)N5CCC[C@H]5COc5ccccc5)ccc43)cc2)cc1
[1]
  IC50: 0.0509 µM
[2]
  IC50: > 500 µM
[4]
  Ki: 0.0086 µM
[5]
  IC50: > 500 µM
[6]
  IC50: 0.0175 µM
[7]
  IC50: > 500 µM

## O=C1C(=O)N(Cc2ccc(I)cc2)c2ccc(S(=O)(=O)N3CCC[C@H]3COc3ccccc3)cc21
[1]
  IC50: 0.0186 µM
[2]
  IC50: > 500 µM
[5]
  IC50: > 500 µM
[7]
  IC50: > 500 µM

## COc1ccc(CN2C(=O)C(=O)c3cc(S(=O)(=O)N4CCC[C@H]4COc4ccccc4)ccc32)cc1
[1]
  IC50: 0.0312 µM
[2]
  IC50: > 500 µM
[4]
  Ki: 0.0048 µM
[5]
  IC50: > 500 µM
[6]
  IC50: 0.0097 µM
[7]
  IC50: > 500 µM

## COC[C@@H]1CCCN1S(=O)(=O)c1ccc2c(c1)C(=O)C(=O)N2C
[1]
  IC50: 0.304 µM
[2]
  IC50: > 500 µM
[3]
  Activity: Active
[8]
  Activity: Active
[9]
  Activity: Active
[10]
  Activity: Active
[11]
  Activity: Active
[4]
  Ki: 0.0012 µM
[5]
  IC50: > 25 µM
[6]
  IC50: 0.0024 µM
[7]
  IC50: > 500 µM
[12]
  Activity: Active
[13]
  Activity: Active

## O=C1C(=O)N(Cc2ccc(OCCF)cc2)c2ccc(S(=O)(=O)N3CCC[C@H]3COc3ccccc3)cc21
[2]
  IC50: > 500 µM
[4]
  Ki: 0.0002 µM
[5]
  IC50: > 500 µM
[6]
  IC50: 0.0003 µM
[7]
  IC50: > 500 µM

## O=C1C(=O)N(Cc2ccc(O)cc2)c2ccc(S(=O)(=O)N3CCC[C@H]3COc3ccccc3)cc21
[1]
  IC50: 0.0527 µM
[2]
  IC50: > 500 µM
[4]
  Ki: 0.004 µM
[5]
  IC50: > 25 µM
[6]
  IC50: 0.0082 µM
[7]
  IC50: > 500 µM

## CC(C)(C)[Si](C)(C)Oc1ccc(CN2C(=O)C(=O)c3cc(S(=O)(=O)N4CCC[C@H]4COc4ccccc4)ccc32)cc1
[1]
  IC50: 0.366 µM
[2]
  IC50: > 500 µM
[4]
  Ki: 0.0098 µM
[5]
  IC50: > 500 µM
[6]
  IC50: 0.02 µM
[7]
  IC50: > 500 µM

## COC[C@@H]1CCCN1S(=O)(=O)c1ccc2c(c1)C(=O)C(=O)N2Cc1ccc(OC)cc1
[1]
  IC50: 0.004 µM
[2]
  IC50: > 500 µM
[3]
  Activity: Active
[8]
  Activity: Active
[9]
  Activity: Active
[10]
  Activity: Active
[11]
  Activity: Active
[5]
  IC50: > 10 µM
[6]
  IC50: 0.0184 µM
[7]
  IC50: > 500 µM
[12]
  Activity: Active
[13]
  Activity: Active

## O=C1Nc2ccc(S(=O)(=O)N3CCC[C@H]3COc3ccccc3)cc2C1=O
[1]
  IC50: 0.294 µM
[2]
  IC50: > 500 µM
[4]
  Ki: 0.0083 µM
[5]
  IC50: > 10 µM
[6]
  IC50: 0.0169 µM
[7]
  IC50: > 500 µM

## COC[C@@H]1CCCN1S(=O)(=O)c1ccc2c(c1)C(=O)C(=O)N2Cc1ccc(O[Si](C)(C)C(C)(C)C)cc1
[1]
  IC50: 0.0698 µM
[2]
  IC50: > 500 µM
[4]
  Ki: 0.0019 µM
[5]
  IC50: > 7 µM
[6]
  IC50: 0.0038 µM
[7]
  IC50: > 500 µM

## COC[C@@H]1CCCN1S(=O)(=O)c1ccc2c(c1)C(=O)C(=O)N2Cc1ccc(O)cc1
[1]
  IC50: 0.0323 µM
[2]
  IC50: > 500 µM
[4]
  Ki: 0.0235 µM
[5]
  IC50: > 60 µM
[6]
  IC50: 0.0478 µM
[7]
  IC50: > 500 µM
